Measured values taken from ChEMBL document CHEMBL1155468, “Syntheses and evaluation of anticonvulsant profile and teratogenicity of novel amide derivatives of branched aliphatic carboxylic acids with 4-aminobenzensulfonamide” (J Med Chem, 2010).
Calls of active or inactive are those of the source. The calls are words filed in the database; no cut-off is given here.

Assays:
Mus musculus [1] = experiment: Anticonvulsant activity in CF1 albino mouse assessed as inhibition of subcutaneous pentylenetetrazole-induced seizures at 30 mg/kg, ip after 0.5 hrs; format: functional, organism-based; set-up: dose 30 mg/kg
Summary of the method: (§1)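 Adult male CF no. 1 albino mice (18-25 g) dosed ip with compound suspended in 0.5% methylcellulose (0.01 mL/g). Convulsant: pentylenetetrazol dissolved in 0.9% saline as a 0.85% solution for mice, given subcutaneously.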

Mus musculus [2] = experiment: Anticonvulsant activity in CF1 albino mouse assessed as inhibition of subcutaneous pentylenetetrazole-induced seizures at 100 mg/kg, ip after 0.5 hrs; format: functional, organism-based; set-up: dose 100 mg/kg; summary of the method: as §1
Mus musculus [3] = experiment: Anticonvulsant activity in CF1 albino mouse assessed as inhibition of subcutaneous pentylenetetrazole-induced seizures at 300 mg/kg, ip after 0.5 hrs; format: functional, organism-based; set-up: dose 300 mg/kg; summary of the method: as §1
Mus musculus [4] = experiment: Anticonvulsant activity in CF1 albino mouse assessed as inhibition of subcutaneous pentylenetetrazole-induced seizures at 30 mg/kg, ip after 4 hrs; format: functional, organism-based; set-up: dose 30 mg/kg; summary of the method: as §1
Mus musculus [5] = experiment: Anticonvulsant activity in CF1 albino mouse assessed as inhibition of subcutaneous pentylenetetrazole-induced seizures at 100 mg/kg, ip after 4 hrs; format: functional, organism-based; set-up: dose 100 mg/kg; summary of the method: as §1
Mus musculus [6] = experiment: Teratogenic effect in SWV mouse assessed as resorptions at 729 mg/kg, ip administered on morning of day 8 of gestation; format: toxicity, organism-based; set-up: dose 729 mg/kg, route intraperitoneal; settings: in vivo
Summary of the method: (§2)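 SWV inbred mice: two-month-old nulligravid females mated overnight with males and checked for vaginal plugs next morning; gestation onset taken as 10 p.m. the previous night. On gestation day 8.5 each dam got one ip injection, 0.55–2.7 mmol/kg, in 25% aqueous Cremophor EL (vehicle controls dosed alike), 10 μL/g body weight. Litters and implants tallied; resorptions and live fetuses reported as counts with percentages.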

Mus musculus [7] = experiment: Teratogenic effect in SWV mouse assessed as resorptions at 486 mg/kg, ip administered on morning of day 8 of gestation; format: toxicity, organism-based; set-up: dose 486 mg/kg, route intraperitoneal; settings: in vivo; summary of the method: as §2
Mus musculus [8] = experiment: Teratogenic effect in SWV mouse assessed as resorptions at 294 mg/kg, ip administered on morning of day 8 of gestation; format: toxicity, organism-based; set-up: dose 294 mg/kg, route intraperitoneal; settings: in vivo; summary of the method: as §2
Mus musculus [9] = experiment: Teratogenic effect in SWV mouse assessed as resorptions at 148 mg/kg, ip administered on morning of day 8 of gestation; format: toxicity, organism-based; set-up: dose 148 mg/kg, route intraperitoneal; settings: in vivo; summary of the method: as §2
Mus musculus [10] = experiment: Teratogenic effect in SWV mouse assessed as fetuses with neural tube deffects at 729 mg/kg, ip administered on morning of day 8 of gestation; format: toxicity, organism-based; set-up: dose 729 mg/kg, route intraperitoneal; settings: in vivo
Summary of the method: (§3)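 Two-month-old nulligravid SWV females were mated overnight and checked for vaginal plugs the next morning; gestation onset was set at 10 p.m. the previous night. On gestation day 8.5, each dam received a single ip injection (0.55-2.7 mmol/kg range) or vehicle (25% aqueous Cremophor EL) at 10 μL/g body weight. Litters were scored for implants, resorptions, live and dead fetuses, and fetuses with neural tube defects.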

Mus musculus [11] = experiment: Teratogenic effect in SWV mouse assessed as fetuses with neural tube deffects at 486 mg/kg, ip administered on morning of day 8 of gestation; format: toxicity, organism-based; set-up: dose 486 mg/kg, route intraperitoneal; settings: in vivo; summary of the method: as §3
Mus musculus [12] = experiment: Teratogenic effect in SWV mouse assessed as fetuses with neural tube deffects at 294 mg/kg, ip administered on morning of day 8 of gestation; format: toxicity, organism-based; set-up: dose 294 mg/kg, route intraperitoneal; settings: in vivo; summary of the method: as §3
Mus musculus [13] = experiment: Teratogenic effect in SWV mouse assessed as fetuses with neural tube deffects at 148 mg/kg, ip administered on morning of day 8 of gestation; format: toxicity, organism-based; set-up: dose 148 mg/kg, route intraperitoneal; settings: in vivo; summary of the method: as §3
Mus musculus [14] = experiment: Teratogenic effect in SWV mouse assessed as live fetuses at 729 mg/kg, ip administered on morning of day 8 of gestation; format: toxicity, organism-based; set-up: dose 729 mg/kg, route intraperitoneal; settings: in vivo; summary of the method: as §2
Mus musculus [15] = experiment: Teratogenic effect in SWV mouse assessed as live fetuses at 486 mg/kg, ip administered on morning of day 8 of gestation; format: toxicity, organism-based; set-up: dose 486 mg/kg, route intraperitoneal; settings: in vivo; summary of the method: as §2
Mus musculus [16] = experiment: Teratogenic effect in SWV mouse assessed as live fetuses at 294 mg/kg, ip administered on morning of day 8 of gestation; format: toxicity, organism-based; set-up: dose 294 mg/kg, route intraperitoneal; settings: in vivo; summary of the method: as §3
Mus musculus [17] = experiment: Teratogenic effect in SWV mouse assessed as live fetuses at 148 mg/kg, ip administered on morning of day 8 of gestation; format: toxicity, organism-based; set-up: dose 148 mg/kg, route intraperitoneal; settings: in vivo; summary of the method: as §3
Mus musculus [18] = experiment: Anticonvulsant activity in CF1 albino mouse assessed as inhibition of maximal electroshock-induced seizures at 30 mg/kg, ip after 0.5 hrs; format: functional, organism-based; set-up: dose 30 mg/kg
Summary of the method: (§4)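 Test compounds suspended in 0.5% methylcellulose and given ip to adult male CF no. 1 albino mice (18-25 g) at 0.01 mL/g body weight before maximal electroshock challenge.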

Mus musculus [19] = experiment: Anticonvulsant activity in CF1 albino mouse assessed as inhibition of maximal electroshock-induced seizures at 100 mg/kg, ip after 0.5 hrs; format: functional, organism-based; set-up: dose 100 mg/kg; summary of the method: as §4
Mus musculus [20] = experiment: Anticonvulsant activity in CF1 albino mouse assessed as inhibition of maximal electroshock-induced seizures at 300 mg/kg, ip after 0.5 hrs; format: functional, organism-based; set-up: dose 300 mg/kg; summary of the method: as §4
Mus musculus [21] = experiment: Anticonvulsant activity in CF1 albino mouse assessed as inhibition of maximal electroshock-induced seizures at 30 mg/kg, ip after 4 hrs; format: functional, organism-based; set-up: dose 30 mg/kg; summary of the method: as §4
Mus musculus [22] = experiment: Anticonvulsant activity in CF1 albino mouse assessed as inhibition of maximal electroshock-induced seizures at 100 mg/kg, ip after 4 hrs; format: functional, organism-based; set-up: dose 100 mg/kg; summary of the method: as §4
Mus musculus [23] = experiment: Anticonvulsant activity in CF1 albino mouse assessed as inhibition of maximal electroshock-induced seizures at 300 mg/kg, ip after 4 hrs; format: functional, organism-based; set-up: dose 300 mg/kg; summary of the method: as §4
Mus musculus [24] = experiment: Anticonvulsant activity in CF1 albino mouse assessed as inhibition of subcutaneous pentylenetetrazole-induced seizures at 300 mg/kg, ip after 4 hrs; format: functional, organism-based; set-up: dose 300 mg/kg; summary of the method: as §1
Mus musculus [25] = experiment: Neurotoxicity in CF1 albino mouse assessed as motor impairment at 30 mg/kg, ip after 0.5 hrs; format: toxicity, organism-based; set-up: dose 30 mg/kg, route intraperitoneal; settings: in vivo
Mus musculus [26] = experiment: Neurotoxicity in CF1 albino mouse assessed as motor impairment at 100 mg/kg, ip after 0.5 hrs; format: toxicity, organism-based; set-up: dose 100 mg/kg, route intraperitoneal; settings: in vivo
Mus musculus [27] = experiment: Neurotoxicity in CF1 albino mouse assessed as motor impairment at 300 mg/kg, ip after 0.5 hrs; format: toxicity, organism-based; set-up: dose 300 mg/kg, route intraperitoneal; settings: in vivo
Mus musculus [28] = experiment: Neurotoxicity in CF1 albino mouse assessed as motor impairment at 30 mg/kg, ip after 4 hrs; format: toxicity, organism-based; set-up: dose 30 mg/kg, route intraperitoneal; settings: in vivo
Mus musculus [29] = experiment: Neurotoxicity in CF1 albino mouse assessed as motor impairment at 100 mg/kg, ip after 4 hrs; format: toxicity, organism-based; set-up: dose 100 mg/kg, route intraperitoneal; settings: in vivo
Mus musculus [30] = experiment: Neurotoxicity in CF1 albino mouse assessed as motor impairment at 300 mg/kg, ip after 4 hrs; format: toxicity, organism-based; set-up: dose 300 mg/kg, route intraperitoneal; settings: in vivo
Rattus norvegicus [31] = species: Rattus norvegicus; experiment: Protective index, ratio of TD50 for rat to ED50 for maximal electroshock-induced rat seizure model
Rattus norvegicus [32] = experiment: Neurotoxicity in Sprague-Dawley rat assessed as motor impairment at 30 mg/kg, po after 0.25 to 4 hrs; settings: in vivo
Rattus norvegicus [33] = experiment: Anticonvulsant activity in po dosed rat assessed as inhibition of maximal electroshock-induced seizures
Rattus norvegicus [34] = experiment: Anticonvulsant activity in Sprague-Dawley rat assessed as inhibition of maximal electroshock-induced seizures at 30 mg/kg, po after 1 hr
Rattus norvegicus [35] = experiment: Anticonvulsant activity in Sprague-Dawley rat assessed as inhibition of maximal electroshock-induced seizures at 30 mg/kg, po after 2 hrs
Rattus norvegicus [36] = experiment: Anticonvulsant activity in Sprague-Dawley rat assessed as inhibition of maximal electroshock-induced seizures at 30 mg/kg, po after 4 hrs

`CCC(CC)C(=O)Nc1ccc(S(N)(=O)=O)cc1` was tested, and the Activity (Mus musculus [1]) was “inactive”, the Activity (Mus musculus [2]) was “inactive” and the Activity (Mus musculus [3]) was “inactive”. For the same compound, the Activity (Mus musculus [4]) was “inactive”, the Activity (Mus musculus [5]) was “inactive” and the Activity (Mus musculus [6]) was 53.2%. The Activity (Mus musculus [7]) was 52.1%, the Activity (Mus musculus [8]) was 15.8% and the Activity (Mus musculus [9]) was 7.7%. For the same compound, the Activity (Mus musculus [10]) was 20.3%, the Activity (Mus musculus [11]) was 25.9% and the Activity (Mus musculus [12]) was 4.5%. The Activity (Mus musculus [13]) was 0.8%, the Activity (Mus musculus [14]) was 46.8% and the Activity (Mus musculus [15]) was 47.9%. The Activity (Mus musculus [16]) was 84.2%, the Activity (Mus musculus [17]) was 93.3% and the Activity (Mus musculus [18]) was “Active”. The Activity (Mus musculus [19]) was “Active”, the Activity (Mus musculus [20]) was “Active” and the Activity (Mus musculus [21]) was “Active”. The Activity (Mus musculus [22]) was “Active”, the Activity (Mus musculus [23]) was “Active” and the Activity (Mus musculus [24]) was “inactive”. The Activity (Mus musculus [25]) was “Non-toxic”, the Activity (Mus musculus [26]) was “Non-toxic” and the Activity (Mus musculus [27]) was “Non-toxic”. For the same compound, the Activity (Mus musculus [28]) was “Non-toxic”, the Activity (Mus musculus [29]) was “Non-toxic” and the Activity (Mus musculus [30]) was “Non-toxic”. For the same compound, the “Ratio TD50/ED50” value (Rattus norvegicus [31]) was over 50.5, the Activity (Rattus norvegicus [32]) was “Non-toxic” and the ED50 (Rattus norvegicus [33]) was 9.9 mg/kg. The Activity (Rattus norvegicus [34]) was “Active”, the Activity (Rattus norvegicus [35]) was “Active” and the Activity (Rattus norvegicus [36]) was “Active”.
